Measured values as given in ChEMBL document CHEMBL2169757, “Discovery, synthesis, and biological evaluation of a novel group of selective inhibitors of filoviral entry” (J Med Chem, 2011).
Activity calls are given as the source filed them. No cut-off for these calls is given here.

Columns and labels:
Format in all cases: cell-based
293T [1] = experiment: Inhibition of compound-pretreated Ebolavirus GP pseudotyped in HIV virions infected in human 293T cells assessed as viral-cell entry at 60 uM after 48 hrs by luciferase gene assay relative to DMSO-treated control; design: scale not given: the % may be the effect or the level left; conditions: Zaire ebolavirus
How it was run: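 Ebola GP-pseudotyped HIV luciferase virions were mixed with compound (60 μM final) before infecting 293T cells. Medium was changed after overnight incubation, and luciferase was read from lysates at 48 h. Result is % infectivity relative to DMSO vehicle (0.1~0.2% final).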

293T [2] = experiment: Inhibition of compound-pretreated VSV GP pseudotyped in HIV virions infected in human 293T cells assessed as inhibition of viral-cell entry at 120 uM after 48 hrs by luciferase gene assay relative to DMSO-treated control; conditions: Vesicular stomatitis virus
HeLa [3] = experiment: Inhibition of compound-pretreated VSV GP pseudotyped in HIV virions infected in human HeLa cells assessed as inhibition of viral-cell entry at 120 uM after 48 hrs by luciferase gene assay relative to DMSO-treated control; conditions: Vesicular stomatitis virus
HeLa [4] = experiment: Inhibition of compound-pretreated Marburg GP pseudotyped in HIV virions infected in human HeLa cells assessed as inhibition of viral-cell entry at 60 uM after 48 hrs by luciferase gene assay relative to DMSO-treated control; conditions: Marburgvirus
How it was run: (§1)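 HIV luciferase virions pseudotyped with Marburg GP (Lake Victoria) were preincubated with compound (60 μM final), then added to 293T, HeLa or A549 cells. Medium was replaced after overnight incubation, and lysates were read for luciferase at 48 h. Values are % of DMSO control, mean ± standard error of three independent experiments.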

HeLa [5] = experiment: Inhibition of compound-pretreated Ebolavirus GP pseudotyped in HIV virions infected in human HeLa cells assessed as inhibition of viral-cell entry at 30 uM after 48 hrs by luciferase gene assay relative to DMSO-treated control; conditions: Zaire ebolavirus
How it was run: (§2)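 Pseudotypes were briefly preincubated with compound at room temperature, then added to 293T or HeLa cells seeded the day before. Medium was replaced after overnight incubation, and cells were lysed at 48 h for firefly luciferase reading. Single point was 30 μM; curves spanned 3.75–120 or 3.75–60 μM. Infectivity was taken as % of DMSO control, from 3–5 independent experiments.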

[6] = (§3) Inhibition of compound-pretreated Ebolavirus GP pseudotyped in HIV virions infected in human 293T cells assessed as inhibition of viral-cell entry after 48 hrs by luciferase gene assay relative to DMSO-treated control; conditions: Zaire ebolavirus, HEK-293T; how it was run: as §2
293T [7] = experiment: as §3; conditions: Zaire ebolavirus; how it was run: as §2
HeLa [8] = experiment: (§4) Inhibition of compound-pretreated Ebolavirus GP pseudotyped in HIV virions infected in human HeLa cells assessed as inhibition of viral-cell entry after 48 hrs by luciferase gene assay relative to DMSO-treated control; conditions: Zaire ebolavirus; how it was run: as §2
[9] = as §4; conditions: Zaire ebolavirus; how it was run: as §2
293T [10] = experiment: Inhibition of compound-pretreated Ebolavirus GP pseudotyped in HIV virions infected in human 293T cells assessed as inhibition of viral-cell entry at 30 uM after 48 hrs by luciferase gene assay relative to DMSO-treated control; conditions: Zaire ebolavirus; how it was run: as §2
A549 = experiment: Inhibition of compound-pretreated Marburg GP pseudotyped in HIV virions infected in human A549 cells assessed as inhibition of viral-cell entry at 60 uM after 48 hrs by luciferase gene assay relative to DMSO-treated control; conditions: Marburgvirus; how it was run: as §1
293T [11] = experiment: Inhibition of compound-pretreated Marburg GP pseudotyped in HIV virions infected in human 293T cells assessed as inhibition of viral-cell entry at 60 uM after 48 hrs by luciferase gene assay relative to DMSO-treated control; conditions: Marburgvirus; how it was run: as §1
293T [12] = experiment: Inhibition of compound-pretreated VSV GP pseudotyped in HIV virions infected in human 293T cells assessed as inhibition of viral-cell entry after 48 hrs by luciferase gene assay relative to DMSO-treated control; conditions: Vesicular stomatitis virus
HeLa [13] = experiment: Inhibition of compound-pretreated VSV GP pseudotyped in HIV virions infected in human HeLa cells assessed as inhibition of viral-cell entry after 48 hrs by luciferase gene assay relative to DMSO-treated control; conditions: Vesicular stomatitis virus
HEK-293T [14] = experiment: Cytotoxicity against human 293T cells infected with Ebolavirus GP pseudotyped in HIV virions assessed as effect on cell growth at 60 uM
How it was run: (§5)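 Compounds at 60 μM final were mixed with Ebola GP-pseudotyped HIV luciferase virions and added to 293T cells. Cell morphology and growth were checked by light microscopy at 24 and 48 h post-infection. Vehicle was DMSO at 0.1~0.2% final.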

HEK-293T [15] = experiment: Cytotoxicity against human 293T cells infected with Ebolavirus GP pseudotyped in HIV virions assessed as effect on cell morphology at 60 uM; how it was run: as §5
HEK-293T [16] = experiment: Cytotoxicity against human 293T cells infected with Ebolavirus GP pseudotyped in HIV virions assessed as cell death at 60 uM; how it was run: as §5

CCN(CC)CC(=O)NCc1cc(-c2ccc(C(F)(F)F)cc2)no1
Activity (293T [1]): 24%

CCN(CC)CC(=O)NCc1cn(-c2ccc(Br)cc2)nn1
Activity (293T [1]): 18%

CCN(CC)CC(=O)NCc1cc(-c2ccc(OC)cc2)no1
inhibition (293T [2]): inactive | inhibition (HeLa [3]): inactive | inhibition (HeLa [4]): 20% | inhibition (HeLa [5]): > 50% | IC50 [6]: 30 µM | inhibition (293T [7]): Dose-dependent effect | inhibition (HeLa [8]): Dose-dependent effect | IC50 [9]: 30 µM | inhibition (293T [10]): > 50% | inhibition (A549): 20% | inhibition (293T [11]): 20% | Activity (293T [1]): 56%

O=C(NCc1cc(-c2ccc(Br)cc2)no1)c1ccccc1
Activity (293T [1]): 82%

COc1ccc(-c2cc(CNC(=O)[C@@H](NC(=O)OCc3ccccc3)C3CCCN3C(=O)OCc3ccccc3)on2)cc1 (stereo not given in full)
Activity (293T [1]): 254%

CCC(=O)NCc1cc(-c2ccc(Br)cc2)no1
Activity (293T [1]): 99%

O=C1NC2(CCCC2)C(COc2ccccc2)O1 (stereo not given)
inhibition (293T [2]): Active | inhibition (HeLa [3]): Active

CCN(CC)CC(=O)NCc1cc(-c2ccc(Cl)cc2)no1
Activity (293T [1]): 17%

CCN(CC)CC(=O)NCc1cn(-c2c(Cl)cc(Cl)cc2Cl)nn1
Activity (293T [1]): 33%

CCN(CC)CC(=O)NCc1cn(-c2cccc(I)c2)nn1
Activity (293T [1]): 111%

CCN(CC)CC(=O)NCc1cc(-c2ccccc2)no1
Activity (293T [1]): 181%

CC(C)C(=O)NCc1cc(-c2ccc(Br)cc2)no1
Activity (293T [1]): 116%

COc1ccc(-c2cc(CNC(=O)[C@@H](NC(=O)OCc3ccccc3)C(C)C)on2)cc1
Activity (293T [1]): 220%

CCN(CC)CC(=O)NCc1cc(-c2c(F)c(F)c(F)c(F)c2F)no1
Activity (293T [1]): 52%

CCN(CC)CC(=O)NCc1cn(-c2ccc(I)cc2)nn1
inhibition (293T [12]): inactive | inhibition (HeLa [4]): > 90% | IC50 [6]: 5 µM | inhibition (293T [7]): Dose-dependent effect | inhibition (HeLa [8]): Dose-dependent effect | IC50 [9]: 5 µM | inhibition (HeLa [13]): inactive | inhibition (A549): > 90% | inhibition (293T [11]): Active | Activity (293T [1]): 4%

CC(=O)NCc1cc(-c2ccc(Br)cc2)no1
Activity (HEK-293T [14]): Non-toxic | Activity (HEK-293T [15]): Non-toxic | Activity (293T [1]): 105%

COc1ccc(-c2cc(CNC(=O)[C@H](CC(=O)OCc3ccccc3)NC(=O)OC(C)(C)C)on2)cc1
Activity (293T [1]): 118%

CCN(CC)CC(=O)NCc1cc(-c2ccc(Br)cc2)no1
Activity (293T [1]): 30%

CCCc1cc(CNC(=O)CN(CC)CC)on1
Activity (293T [1]): 102%

CCN(CC)CC(=O)NCc1cc(-c2ccc(I)cc2)no1
inhibition (293T [12]): inactive | inhibition (HeLa [4]): Active | IC50 [6]: 2.5 µM | inhibition (293T [7]): Dose-dependent effect | inhibition (HeLa [8]): Dose-dependent effect | IC50 [9]: 2.5 µM | inhibition (HeLa [13]): inactive | inhibition (A549): Active | inhibition (293T [11]): Active | Activity (293T [1]): 6%

COc1ccc(-c2cc(CNC(=O)CNC(=O)OCc3ccccc3)on2)cc1
Activity (293T [1]): 148%

CCN(CC)CC(=O)NCc1cn(-c2ccc(OC)cc2)nn1
Activity (293T [1]): 58%

COc1ccc(-c2cc(CNC(=O)[C@@H](N)Cc3ccccc3)on2)cc1
Activity (293T [1]): 106%

CCN(CC)CC(=O)NCc1cc(-c2ccco2)no1
Activity (293T [1]): 77%

CCN(CC)CC(=O)NCc1cn(-c2ccccc2Br)nn1
Activity (293T [1]): 19%

CCN(CC)CC(=O)NCc1cn(-c2ccc(Cl)cc2)nn1
Activity (293T [1]): 105%

CCN(CC)CC(=O)NCc1cc(-c2ccc([N+](=O)[O-])cc2)no1
Activity (293T [1]): 30%

CCN(CC)CC(=O)NCc1cn(-c2ccccc2[N+](=O)[O-])nn1
Activity (293T [1]): 66%

CCCCCCCn1cc(CNC(=O)CN(CC)CC)nn1
Activity (293T [1]): 60%

O=C(CBr)NCc1cc(-c2ccc(Br)cc2)no1
Activity (HEK-293T [16]): Toxic

CCN(CC)CC(=O)NCc1cc(-c2ccc(O)cc2)no1
Activity (293T [1]): 132%

CCN(CC)CC(=O)NCc1cn(-c2ccccc2)nn1
Activity (293T [1]): 46%

CCN(CC)CC(=O)NCc1cn(-c2c(Br)cc(Br)cc2Br)nn1
inhibition (293T [12]): inactive | IC50 [6]: 5 µM | inhibition (293T [7]): Dose-dependent effect | inhibition (HeLa [8]): Dose-dependent effect | IC50 [9]: 5 µM | inhibition (HeLa [13]): inactive | Activity (293T [1]): 3%

CCN(CC)CC(=O)NCc1cc(-c2cccc(OC)c2)no1
inhibition (293T [12]): inactive | IC50 [6]: 10 µM | inhibition (293T [7]): Dose-dependent effect | inhibition (HeLa [8]): Dose-dependent effect | IC50 [9]: 10 µM | inhibition (HeLa [13]): inactive | Activity (293T [1]): 4%

CCN(CC)CC(=O)NCc1cc(-c2c(C)cccc2C)no1
Activity (293T [1]): 59%

COc1ccc(-c2cc(CNC(=O)[C@H](CS)NC(C)=O)on2)cc1
Activity (HEK-293T [14]): Non-toxic | Activity (HEK-293T [15]): Non-toxic | Activity (293T [1]): 421%

CCN(CC)CC(=O)NCc1cc(-c2cccc([N+](=O)[O-])c2)no1
Activity (293T [1]): 37%

COc1ccc(-c2cc(CNC(=O)[C@H](Cc3ccccc3)NC(=O)OC(C)(C)C)on2)cc1
Activity (293T [1]): 188%

CCN(CC)CC(=O)NCc1cc(-c2ccc(C)cc2)no1
Activity (HEK-293T [14]): Non-toxic | Activity (HEK-293T [15]): Non-toxic | Activity (293T [1]): 381%

CCN(CC)CC(=O)NCc1cn(-c2cccc(OC)c2)nn1
Activity (293T [1]): 90%

CCN(CC)CC(=O)NCc1cc(-c2ccc(OC)c(OC)c2)no1
Activity (293T [1]): 160%

CCN(CC)CC(=O)NCc1cc(-c2ccc(OC)c(I)c2)no1
Activity (293T [1]): 4%

CCN(CC)CC(=O)NCc1cc(-c2ccccc2OC)no1
Activity (293T [1]): 87%

COc1ccc(-c2cc(CNC(=O)CBr)on2)cc1
Activity (293T [1]): 121%

COc1ccc(-c2cc(CNC(=O)OCC(C)C)on2)cc1
Activity (293T [1]): 118%

CCN(CC)CC(=O)NCc1cn(-c2ccc(OC)cc2[N+](=O)[O-])nn1
Activity (293T [1]): 92%

CCN(CC)CC(=O)NCc1cn(Cc2ccccc2)nn1
Activity (293T [1]): 35%
